Results taken from ChEMBL document CHEMBL4339252, “Prenylated Stilbenoids Affect Inflammation by Inhibiting the NF-κB/AP-1 Signaling Pathway and Cyclooxygenases and Lipoxygenase” (J Nat Prod, 2019).
Active and inactive are the calls of the source. No cut-off for these calls is given here.

Key:
THP-1 [1] = test: Antiinflammatory activity in PMA-differentiated human THP1 cells assessed as inhibition of TNFalpha production at 1 uM pre-incubated for 1 hr before LPS-stimulation for 24 hrs by ELISA; type: functional, cell-based
Procedure, shortened: (§1)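 THP-1 monocytes grown in RPMI 1640 with 10% FBS and antibiotics at 37 °C, plated at 5 × 10^5 cells/well and differentiated to macrophages with phorbol myristate acetate. Pretreated 1 h with compound in DMSO, or DMSO vehicle. Then stimulated with E. coli 0111:B4 LPS (1 μg/mL); unstimulated controls got no LPS. Medium collected after 24 h, cytokine measured by ELISA. Triplicates, three or more independent experiments, means ± SE.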

THP-1 [2] = test: Induction of TNFalpha production in PMA-differentiated human THP1 cells at 1 uM pre-incubated for 1 hr before LPS-stimulation for 24 hrs by ELISA; type: cell-based; settings: thp-1, 24 h; procedure, shortened: as §1
THP-1 [3] = test: Cytotoxicity against human THP1 cells assessed as reduction in cell viability incubated for 24 hrs by WST1 dye based assay; settings: THP-1, 24 h
Procedure, shortened: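 Undifferentiated THP-1 cells moved to serum-free medium at 5 × 10^5 cells/well. After 2 h, compounds in DMSO added at 0.125−20 μM and incubated 24 h. Viability read with WST-1 reagent. IC50 taken from four-parameter logistic fits of at least five-point curves, serial measurements in triplicate, means ± SE.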

THP-1 [4] = test: Induction of IL-1beta production in PMA-differentiated human THP1 cells at 1 uM pre-incubated for 1 hr before LPS-stimulation for 24 hrs by ELISA; type: cell-based; settings: thp-1, 24 h; procedure, shortened: as §1
Homo sapiens = species: Homo sapiens; test: Inhibition of LPS-stimulation dependent TLR4-induced NF-kappaB/AP-1 signaling cascade in human THP1-XBlue-MD2-CD14 cells at 1 uM pre-incubated for 1 hr before LPS-stimulation for 24 hrs by spectrophotometry
Procedure, shortened: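 THP-1-XBlue-MD2-CD14 reporter cells (5 × 10^5/well) pretreated 1 h with compound in DMSO, then stimulated with LPS (1 μg/mL) for 24 h. NF-κB/AP-1 activity read with Quanti-Blue reagent as OD at 655 nm and expressed against vehicle (100%). Five independent experiments in triplicate, means ± SE.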

[5] = Selectivity index, ratio of IC50 for inhibition of ram seminal vesicle COX1 to IC50 for inhibition of human recombinant COX2
[6] = target: T1, Prostaglandin G/H synthase 1 (Ovis aries, UniProt P05979); test: Inhibition of ram seminal vesicle COX1 assessed as reduction in PGE2 production using arachidonic acid substrate by ELISA
T1 sequence (P05979 whole entry): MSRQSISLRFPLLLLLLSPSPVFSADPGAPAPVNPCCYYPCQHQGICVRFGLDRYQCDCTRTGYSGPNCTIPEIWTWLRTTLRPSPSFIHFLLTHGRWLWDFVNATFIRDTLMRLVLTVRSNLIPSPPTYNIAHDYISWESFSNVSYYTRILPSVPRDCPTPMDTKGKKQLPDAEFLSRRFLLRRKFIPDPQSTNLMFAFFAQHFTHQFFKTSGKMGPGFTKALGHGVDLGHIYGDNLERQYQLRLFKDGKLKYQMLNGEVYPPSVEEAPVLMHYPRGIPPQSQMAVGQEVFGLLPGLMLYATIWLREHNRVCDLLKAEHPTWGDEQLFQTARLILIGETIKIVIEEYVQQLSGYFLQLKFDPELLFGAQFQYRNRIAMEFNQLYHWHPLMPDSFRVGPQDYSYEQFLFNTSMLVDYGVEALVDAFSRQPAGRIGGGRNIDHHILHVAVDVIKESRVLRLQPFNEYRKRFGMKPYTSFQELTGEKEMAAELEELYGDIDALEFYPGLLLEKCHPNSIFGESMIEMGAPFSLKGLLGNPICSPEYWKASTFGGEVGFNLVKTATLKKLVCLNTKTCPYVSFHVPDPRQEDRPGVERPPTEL

[7] = target: T2, Polyunsaturated fatty acid 5-lipoxygenase (Homo sapiens, UniProt P09917); test: Inhibition of human recombinant 5-LOX assessed as reduction in leukotriene B4 synthesis using arachidonic acid substrate by ELISA
T2 sequence (P09917 whole entry): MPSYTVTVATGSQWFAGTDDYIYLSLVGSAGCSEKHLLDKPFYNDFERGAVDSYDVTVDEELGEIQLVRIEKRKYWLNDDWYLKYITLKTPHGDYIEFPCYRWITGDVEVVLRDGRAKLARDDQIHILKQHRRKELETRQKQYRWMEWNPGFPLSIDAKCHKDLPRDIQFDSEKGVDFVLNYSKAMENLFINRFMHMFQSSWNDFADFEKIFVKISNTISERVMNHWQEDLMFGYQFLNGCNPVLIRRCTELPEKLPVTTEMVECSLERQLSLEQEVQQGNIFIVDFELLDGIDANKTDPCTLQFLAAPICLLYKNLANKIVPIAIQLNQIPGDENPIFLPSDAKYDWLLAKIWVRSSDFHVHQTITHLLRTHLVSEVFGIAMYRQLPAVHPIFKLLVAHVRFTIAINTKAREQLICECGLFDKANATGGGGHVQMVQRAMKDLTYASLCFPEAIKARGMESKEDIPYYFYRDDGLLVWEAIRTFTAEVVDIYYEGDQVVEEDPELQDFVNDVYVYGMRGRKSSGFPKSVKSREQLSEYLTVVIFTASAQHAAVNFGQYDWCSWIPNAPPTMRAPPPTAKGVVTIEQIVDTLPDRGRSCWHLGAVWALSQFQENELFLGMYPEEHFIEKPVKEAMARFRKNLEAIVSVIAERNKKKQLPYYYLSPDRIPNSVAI

[8] = target: T3, Prostaglandin G/H synthase 2 (Homo sapiens, UniProt P35354); test: Inhibition of human recombinant COX2 assessed as reduction in PGE2 production using arachidonic acid substrate by ELISA
T3 sequence (P35354 whole entry): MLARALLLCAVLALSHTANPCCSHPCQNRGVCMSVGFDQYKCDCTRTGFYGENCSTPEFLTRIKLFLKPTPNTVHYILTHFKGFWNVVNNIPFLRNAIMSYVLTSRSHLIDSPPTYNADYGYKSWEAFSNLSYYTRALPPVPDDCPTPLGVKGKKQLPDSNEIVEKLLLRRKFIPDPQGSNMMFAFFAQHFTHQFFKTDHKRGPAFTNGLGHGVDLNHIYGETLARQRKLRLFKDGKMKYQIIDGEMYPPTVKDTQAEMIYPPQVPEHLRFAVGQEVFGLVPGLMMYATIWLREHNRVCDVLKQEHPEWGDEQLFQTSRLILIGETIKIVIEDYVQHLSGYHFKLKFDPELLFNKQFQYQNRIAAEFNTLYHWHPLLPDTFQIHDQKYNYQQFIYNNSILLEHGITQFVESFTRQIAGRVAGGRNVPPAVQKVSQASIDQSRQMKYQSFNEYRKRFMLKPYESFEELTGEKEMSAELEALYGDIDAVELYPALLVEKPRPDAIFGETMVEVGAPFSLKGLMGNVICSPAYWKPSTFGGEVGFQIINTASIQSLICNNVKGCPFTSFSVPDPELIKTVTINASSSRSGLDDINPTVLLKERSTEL

THP-1 [9] = test: Antiinflammatory activity in PMA-differentiated human THP1 cells assessed as inhibition of IL-1beta production at 1 uM pre-incubated for 1 hr before LPS-stimulation for 24 hrs by ELISA; type: functional, cell-based; procedure, shortened: as §1
THP-1 [10] = test: Antiinflammatory activity in PMA-differentiated human THP1 cells assessed as inhibition of TNFalpha production at 0.1 uM pre-incubated for 1 hr before LPS-stimulation for 24 hrs by ELISA; type: functional, cell-based; procedure, shortened: as §1
THP-1 [11] = test: Induction of IL-1beta production in PMA-differentiated human THP1 cells at 0.1 uM pre-incubated for 1 hr before LPS-stimulation for 24 hrs by ELISA; type: cell-based; settings: thp-1, 24 h; procedure, shortened: as §1
[12] = target: c-Jun N-terminal kinase, JNK (Homo sapiens) (UniProt P45983+P53779+P45984); test: Inhibition of JNK phosphorylation in LPS-stimulated human THP1-XBlue-MD2-CD14 cells at 1 uM pre-incubated for 1 hr before LPS-stimulation for 30 mins by Western blot analysis
Procedure, shortened: (§2)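 THP-1-XBlue-MD2-CD14 cells pretreated with compound (1 μM), then LPS (1 μg/mL) added 1 h later. Lysates taken 30 min after LPS. 9 μg protein run on 12% PAGE, blotted to PVDF, blocked in 5% BSA. Probed for IκB-α, total and phospho p38, ERK1/2 and JNK, with β-actin as reference. ECL chemiluminescence; three independent experiments.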

[13] = target: T4, NF-kappa-B inhibitor alpha (Homo sapiens) (UniProt P25963); test: Inhibition of IkappaBalpha degradation in LPS-stimulated human THP1-XBlue-MD2-CD14 cells at 1 uM pre-incubated for 1 hr before LPS-stimulation for 30 mins by Western blot analysis; procedure, shortened: as §2
T4 sequence (whole entry): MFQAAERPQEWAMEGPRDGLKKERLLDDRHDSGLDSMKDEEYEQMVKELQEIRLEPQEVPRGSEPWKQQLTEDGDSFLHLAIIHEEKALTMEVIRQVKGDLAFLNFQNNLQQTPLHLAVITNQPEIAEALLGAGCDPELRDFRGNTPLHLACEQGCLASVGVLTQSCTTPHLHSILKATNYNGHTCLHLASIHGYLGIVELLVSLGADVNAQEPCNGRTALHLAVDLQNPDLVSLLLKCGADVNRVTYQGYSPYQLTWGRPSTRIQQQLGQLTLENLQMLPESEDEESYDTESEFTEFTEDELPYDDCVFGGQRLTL

[14] = target: Mitogen-activated protein kinase; ERK1/ERK2 (Homo sapiens) (UniProt P27361+P28482); test: Inhibition of ERK1/2 phosphorylation in LPS-stimulated human THP1-XBlue-MD2-CD14 cells at 1 uM pre-incubated for 1 hr before LPS-stimulation for 30 mins by Western blot analysis; procedure, shortened: as §2
[15] = target: MAP kinase p38 (Homo sapiens) (UniProt O15264+Q15759+Q16539+P53778); test: Inhibition of p38 phosphorylation in LPS-stimulated human THP1-XBlue-MD2-CD14 cells at 1 uM pre-incubated for 1 hr before LPS-stimulation for 30 mins by Western blot analysis; procedure, shortened: as §2

Sequence of Mitogen-activated protein kinase; ERK1/ERK2 (Homo sapiens) (P27361 whole entry, looked up): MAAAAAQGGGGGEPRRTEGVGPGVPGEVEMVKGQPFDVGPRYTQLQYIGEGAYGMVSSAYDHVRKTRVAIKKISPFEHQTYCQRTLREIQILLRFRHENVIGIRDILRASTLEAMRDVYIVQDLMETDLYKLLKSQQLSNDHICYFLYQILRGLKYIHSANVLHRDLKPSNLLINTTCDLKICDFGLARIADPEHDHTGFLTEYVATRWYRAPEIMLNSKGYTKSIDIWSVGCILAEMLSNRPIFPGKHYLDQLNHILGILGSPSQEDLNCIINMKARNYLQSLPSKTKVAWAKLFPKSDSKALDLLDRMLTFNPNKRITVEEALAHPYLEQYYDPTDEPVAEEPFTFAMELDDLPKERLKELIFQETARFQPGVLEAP
Sequence of Mitogen-activated protein kinase; ERK1/ERK2 (Homo sapiens) (P28482 whole entry, looked up): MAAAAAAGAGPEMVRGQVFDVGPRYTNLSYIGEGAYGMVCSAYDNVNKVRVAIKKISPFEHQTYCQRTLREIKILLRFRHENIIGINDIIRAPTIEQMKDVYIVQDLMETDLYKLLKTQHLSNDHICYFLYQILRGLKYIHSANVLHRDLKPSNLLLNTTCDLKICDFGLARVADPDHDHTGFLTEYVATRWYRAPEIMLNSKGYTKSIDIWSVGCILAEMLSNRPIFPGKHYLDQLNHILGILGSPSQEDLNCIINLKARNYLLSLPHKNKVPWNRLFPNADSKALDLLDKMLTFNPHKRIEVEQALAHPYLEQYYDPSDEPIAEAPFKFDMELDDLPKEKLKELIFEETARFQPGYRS

Compound: CC(C)=CCc1c(O)cc(/C=C/c2ccc(O)cc2O)cc1O
- inhibition (THP-1 [1]): inactive
- Activity (THP-1 [2]): Toxic
- IC50 (THP-1 [3]): > 10 µM
- Activity (THP-1 [4]): Toxic

Compound: CC(C)=CCc1c(O)cc2c(c1/C=C\c1ccc(O)cc1)CCC(C)(C)O2
- inhibition (THP-1 [1]): Active
- IC50 (THP-1 [3]): 4.9 µM

Compound: C[C@]12C=CC(=O)C=C1CC[C@@H]1[C@@H]2C(=O)C[C@@]2(C)[C@H]1CC[C@]2(O)C(=O)CO
- inhibition (Homo sapiens): Active

Compound: COc1ccc(/C=C/c2c(CC=C(C)C)c(O)cc(O)c2CC=C(C)C)cc1O
- inhibition (THP-1 [1]): Active
- Ratio IC50 [5]: 0.06
- IC50 [6]: 0.9 µM
- IC50 ([7]; read-out: IC50): 0.9 µM
- IC50 (THP-1 [3]): 3.9 µM
- IC50 [8]: 14.7 µM

Compound: COc1cc(/C=C/c2ccc(OC)c(CC=C(C)C)c2)cc(OC)c1
- inhibition (THP-1 [1]): Active
- IC50 (THP-1 [3]): > 10 µM
- inhibition (THP-1 [9]): Active

Compound: COc1ccc(/C=C/c2c(CC=C(C)C)c(O)cc3c2CC(O)C(C)(C)O3)cc1 (stereo not given)
- inhibition (THP-1 [1]): inactive
- inhibition (THP-1 [10]): Active
- IC50 (THP-1 [3]): 1.8 µM
- Activity (THP-1 [11]): Toxic

Compound: C=CC(C)(C)c1cc(/C=C/c2cc(OC)cc(OC)c2)ccc1OC
- inhibition (THP-1 [1]): Active
- IC50 (THP-1 [3]): > 10 µM
- inhibition (THP-1 [9]): inactive
- inhibition (Homo sapiens): Active

Compound: COc1ccc(/C=C/c2c(CC=C(C)C)c(O)cc(O)c2CC=C(C)C)cc1
- inhibition (THP-1 [1]): Active
- Ratio IC50 [5]: 0.17
- IC50 [6]: 0.8 µM
- IC50 ([7]; read-out: IC50): 1.1 µM
- IC50 (THP-1 [3]): 2.7 µM
- inhibition (Homo sapiens): Active
- IC50 [8]: 4.7 µM

Compound: CC1(C)C=Cc2c(O)cc(/C=C/c3ccc(O)cc3)cc2O1 [ARAHYPIN-5]
- inhibition (THP-1 [1]): Active
- IC50 [6]: 13.3 µM
- IC50 ([7]; read-out: IC50): 2.4 µM
- inhibition [12]: inactive
- IC50 (THP-1 [3]): > 10 µM
- inhibition [13]: Active
- inhibition (THP-1 [9]): inactive
- inhibition (Homo sapiens): Active
- inhibition [14]: inactive
- inhibition [15]: inactive
- IC50 [8]: > 20 µM

Compound: CC(C)=CCc1c(O)cc(O)c(CC=C(C)C)c1/C=C/c1ccc(O)cc1
- inhibition (THP-1 [1]): Active
- Ratio IC50 [5]: 0.07
- IC50 [6]: 0.4 µM
- IC50 ([7]; read-out: IC50): 0.9 µM
- IC50 (THP-1 [3]): 12.8 µM
- inhibition (THP-1 [9]): Active
- inhibition (Homo sapiens): Active
- IC50 [8]: 5.7 µM

Compound: COc1ccc(/C=C/c2c(CC=C(C)C)c(O)cc3c2CCC(C)(C)O3)cc1O
- inhibition (THP-1 [1]): Active
- Ratio IC50 [5]: 0.36
- IC50 [6]: 12.6 µM
- IC50 [7]: Not Active
- IC50 (THP-1 [3]): 3.3 µM
- IC50 [8]: 35.5 µM

Compound: COc1cc(/C=C\c2ccc(OC)c(CC=C(C)C)c2)cc(OC)c1
- inhibition (THP-1 [1]): Active
- IC50 (THP-1 [3]): > 10 µM
- inhibition (THP-1 [9]): Active
- inhibition (Homo sapiens): Active
